For 72 compounds, cytotoxicity results are on record in ChEMBL document CHEMBL4513216, “Probing the Open Global Health Chemical Diversity Library for Multistage-Active Starting Points for Next-Generation Antimalarials” (ACS Infect Dis, 2020).

This series is described as follows: Toxicity liver stage against HepG2, at 10uM. In kind it is cell-based. The arrangement: test concentration 10 uM, cell line HepG2-A16-CD81EGFP. The note with it: human, HepG2-A16-CD81EGFP cells; read-out: INHIBITION
In a few lines: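 Uninfected HepG2-A16-CD81EGFP cells, 3 × 10^3 per well, 1536-well, plated on prespotted compound at 10 μM final, parasite-free screening media added to match infected plates; puromycin 10 μM positive, DMSO 0.5% negative; run in parallel with 48 h PbLuc assay at 37 °C, 5% CO2; viability by CellTiter-Glo luminescence, normalized to controls.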
Regarding `Cc1ccc(NC(=O)c2n[nH]c(-n3cnnc3)n2)cc1C`, the cytotoxicity at 10 µM was -1.4%.
Regarding `CN1C(=O)C2(CCNCC2)c2cc(F)ccc21`, the cytotoxicity at 10 µM is -115%.
For `CCOCC(=O)NC1(c2nc(C)cs2)CCCC1`, the cytotoxicity at 10 µM is -12.7%.
For `Cc1ccc2nc(C(=O)N3CCCC[C@]4(C)NC(=O)CCC[C@H]34)cn2c1`, the cytotoxicity at 10 µM was -9.99%.
Turning to `O=C1NCC2=Nc3ccccc3NC(c3ccccc3)C12` (configuration not stated), the cytotoxicity at 10 µM was found to be 1.14%.
On to `Cc1ccc(-n2ncc(C(=O)NC3CC(C)(C)NC(C)(C)C3)c2N)cc1`, for which the cytotoxicity at 10 µM is -4.2%.
Turning to `Cc1cccc2c1OCCCC2NCc1nccn1Cc1ccccc1` (configuration not stated), the cytotoxicity at 10 µM worked out at 1.38%.
With `CSc1ncc(CNCC2(N3CCCCC3)Cc3ccccc3C2)cn1`, the cytotoxicity at 10 µM was 5.07%.
For the compound `CN(Cc1ccco1)c1ccc(C(=O)NCCCc2ccccn2)cn1`, the cytotoxicity at 10 µM was -55.8%.
As to `CCN(C)c1ncnc2c1CCN(Cc1ccncc1)CC2`, the cytotoxicity at 10 µM was -10.7%.
Regarding `CC(C)CNC(=O)C1=NOC2(CCN(Cc3cccc(C#N)c3)C2)C1` (configuration not stated), the cytotoxicity at 10 µM was found to be 8.37%.
Consider `COCCN1Cc2ccccc2C2(CCN(C(=O)c3ccno3)CC2)C1`, for which the cytotoxicity at 10 µM was found to be 5.58%.
Take `CN(C)CC(=O)NC1CC(C)(C)Cc2nc(C(C)(C)C)ncc21` (configuration not stated): the cytotoxicity at 10 µM was -13.4%.
For `O=C(CCS(=O)(=O)C1CCCC1)N1CCCC(n2ccnc2)C1` (configuration not stated), the cytotoxicity at 10 µM was -0.968%.
To `CS(=O)(=O)N1CCC(Oc2ccc(C(=O)NCCC(N)=O)cc2Cl)CC1` belongs -1.28%; to `Cc1nn(-c2cc(Cl)cc(Cl)c2)c(C)c1CCC(=O)O`, 3.8%; to `CCN1CC(C(=O)N2CCN(CCn3cccc3)CC2)CCC1=O` (configuration not stated), 1.87%.
`COCC1CN(Cc2ccoc2)Cc2nnn(C)c21` (configuration not stated): the cytotoxicity at 10 µM is -3.73%.
Consider `CN(C)c1nc(-c2ccncc2)nc2c1CCN(C(=O)[C@H](N)CO)C2`, for which the cytotoxicity at 10 µM stood at 8.01%.
Regarding `CS(=O)(=O)NCCNc1ncnc2cccc(F)c12`, the cytotoxicity at 10 µM is 3.17%.
For `O=C(c1ccnnc1)N1CCN2C[C@H](Oc3cccnc3)C[C@H]2C1`, the cytotoxicity at 10 µM worked out at 1.43%.
Take `c1cn(-c2cnc(C3CCCNC3)cn2)cn1` (configuration not stated): the cytotoxicity at 10 µM was -25.2%.
Consider `CCCN1CCCn2nc(CNS(=O)(=O)c3cccc(F)c3)cc2C1`, for which the cytotoxicity at 10 µM is -13.1%.
Consider `O=C(NCCC1=CCCCC1)NCc1nnc2n1CCC2`, for which the cytotoxicity at 10 µM is -5.6%.
Take `CCC(C(=O)Nc1ccc2cn(CC)nc2c1)N1CCCC1=O` (configuration not stated): the cytotoxicity at 10 µM was -46.7%.
In the case of `N#Cc1ccc(N2CCCC3(CCC(=O)N3CC3CC3)CC2)nc1` (configuration not stated), the cytotoxicity at 10 µM was -125%.
Regarding `Cc1cc(C(=O)NS(C)(=O)=O)c(C)n1-c1ccccc1`, the cytotoxicity at 10 µM was -8.81%.
In the case of `c1cncc(CN2CC[C@H]3O[C@@H](COCC4CC4)CC[C@H]32)c1`, the cytotoxicity at 10 µM came to 2.19%.
Regarding `CC(C)c1cc(N2CCSCC2)n2nccc2n1`, the cytotoxicity at 10 µM came out at 4.66%.
For the compound `O=C(c1ccc(F)cc1)N1CCC2(CCCN2CC2CC2)CC1`, the cytotoxicity at 10 µM worked out at 5.05%.
The figure for `O=C(CCN1CCCC1c1cccc2c1OCCO2)N1CCCCC1` (configuration not stated) is 2.43%; for `O=S(=O)(NCCN1CCOCC1)c1cncc(Cl)c1` it is 2.77%.
Take `CC(C)(C)OCC1CN(Cc2cccs2)S(=O)(=O)c2cnccc2O1` (configuration not stated): the cytotoxicity at 10 µM was 2.89%.
Consider `Cc1nnc(NC(=O)CN2CCCC2c2noc(C(C)C)n2)s1` (configuration not stated), for which the cytotoxicity at 10 µM was -9.05%.
To `Cc1occc1CNC(=O)Nc1ccc2nc(N3CCOCC3)oc2c1` belongs 9.5%.
On to `Cn1nc(COCC2CC2)c2c1CN(C(=O)c1ccno1)CC2`, for which the cytotoxicity at 10 µM is -5.91%.
Regarding `COc1cc(C(=O)O)ccc1OCC(=O)NCCc1ccccc1`, the cytotoxicity at 10 µM is -10.6%.
For the compound `O=C(NCc1cccnc1)[C@@H]1C[C@H]2[C@H](CCN2c2ncccn2)O1`, the cytotoxicity at 10 µM was -66.6%.
The figure for `Cc1c(C(=O)NC2=NCCS2)cnn1-c1ccc(Br)cc1` is -0.647%; for `CC(C)(C)CN1CCCC(O)(CN2CCc3[nH]ncc3C2)C1=O` (configuration not stated) it is -5.14%; for `NC(=O)C1CCN(C(=O)CCn2ccc3cc(Br)ccc32)CC1` it is -6.44%.
On to `CCOC(C)c1noc(CN2CCN(c3nnc(C)s3)CC2)n1` (configuration not stated), for which the cytotoxicity at 10 µM was -11.1%.
With `CC(C)(C)C(=O)NCCC(=O)NS(=O)(=O)c1cccnc1`, the cytotoxicity at 10 µM was -3.15%.
With `CCC(CNS(N)(=O)=O)Oc1ccccc1F` (configuration not stated), the cytotoxicity at 10 µM turned out to be 3.01%.
To `CN(C)C(=O)N1CCC[C@]2(C(=O)N(C)C)CN(c3ccccn3)C[C@@H]2C1` belongs 7.13%.
Consider `CCC(CO)NC(=O)c1ccc2ccc(N(C)CC3CC3)n2c1` (configuration not stated), for which the cytotoxicity at 10 µM is 4.82%.
To `CC(c1ccco1)N(C)Cc1cc2cc3c(cc2[nH]c1=O)OCO3` (configuration not stated) belongs 2.59%; to `Cn1cnnc1C1CCCN(c2nc3ccccc3o2)C1` (configuration not stated), -17.4%.
Turning to `CC(C)n1cnnc1Cn1c(=O)cnc2ccccc21`, the cytotoxicity at 10 µM was -4.04%.
Turning to `FC(F)(F)c1cccc(N2CCC(NCc3cccnc3)CC2)c1`, the cytotoxicity at 10 µM was -64.5%.
Regarding `CC(NC(=O)NCc1ccccc1)(C(=O)O)c1ccco1` (configuration not stated), the cytotoxicity at 10 µM was -3.37%.
On to `O=C1CCCCN1CCC(=O)N1CCCCC1c1ccc(F)cc1` (configuration not stated), for which the cytotoxicity at 10 µM was -41.7%.
As for `CCCN(CC1CC1)S(=O)(=O)c1ccc(NC(C)=O)cc1`, the cytotoxicity at 10 µM worked out at 9.35%.
Consider `CCOCc1nc(N2CCOCC2)sc1C(=O)NCc1ccco1`, for which the cytotoxicity at 10 µM was 1.64%.
For `CSCCCN1C[C@H](NC(=O)c2cnn(C)c2)[C@@H](C2CC2)C1`, the cytotoxicity at 10 µM was found to be 4.43%.
In the case of `CN(C)C(=O)c1nc2c(n1C)CCN(Cc1ccccc1)C2`, the cytotoxicity at 10 µM amounted to 7.83%.
To `COCCNc1nnc(-c2cnc(C)cn2)s1` belongs 4.22%.
Regarding `Cc1nc(CN(C)CC2CCCN2c2cccnn2)nc2ccccc12` (configuration not stated), the cytotoxicity at 10 µM is -6.31%.
To `COc1cccc(CC(=O)N2CCc3ncnc(C)c3CC2)c1` belongs -1.59%; to `CC(C)Oc1ccc(C(=O)N2CCC(Nc3cccnn3)CC2)cn1`, -31%.
Take `CC(CNC(=O)c1nc(N2CCOCC2)ncc1Cl)c1ccccc1` (configuration not stated): the cytotoxicity at 10 µM amounted to 0.666%.
For the compound `CCCN1CCCn2nc(CNC(=O)CC3CCS(=O)(=O)C3)cc2C1` (configuration not stated), the cytotoxicity at 10 µM was -2.1%.
On to `CC(CN1CCCC1=O)NC(=O)c1cc(-c2cccc(Cl)c2)no1` (configuration not stated), for which the cytotoxicity at 10 µM worked out at 5.75%.
Take `O=S(=O)(NCCNc1ccc(-n2cccc2)nn1)c1ccccc1`: the cytotoxicity at 10 µM was -0.426%.
Regarding `O=c1[nH]c2ncccc2n1C1CCCC1`, the cytotoxicity at 10 µM turned out to be 10.6%.
Consider `CC(=O)c1cc2ncc(C(=O)NC3CCCCC3)cc2[nH]1`, for which the cytotoxicity at 10 µM is 0.0039%.
For the compound `CN(C)C(=O)CNS(=O)(=O)c1cc(Br)ccc1F`, the cytotoxicity at 10 µM was -47.1%.
For `Cc1ccc2nc(CN3CCCCC3CCn3cccn3)cn2c1` (configuration not stated), the cytotoxicity at 10 µM turned out to be 7.31%.
Turning to `CCc1noc(CC)c1CC(=O)N1CCCC(N2CCCCC2)C1` (configuration not stated), the cytotoxicity at 10 µM was -15.3%.
Consider `CN(C)C(=O)c1ccc(N2CCC3(CCC(=O)N(CCO)C3)CC2)nc1`, for which the cytotoxicity at 10 µM came out at 3.8%.
As for `CC(C)NC(=O)CC1[C@H]2CN(C(=O)Cc3ccccn3)C[C@@H]12` (some centres not stated), the cytotoxicity at 10 µM was 12%.
Regarding `CC(C)N1CCCC(C(=O)N2CCN(c3cnn(C)c(=O)c3)CC2)C1` (configuration not stated), the cytotoxicity at 10 µM is -3.75%.
